Screening data deposited in PubChem BioAssay by several laboratories.
The list is not random: actives were taken first. Their share in the collection is about 2.8%.
TNAP inh hi DEA: inhibitors of human TNAP at high phosphate acceptor concentration; hit rate 0.03% among 200,000; inhibition, % at 20 µM; purified TNAP, CDP-star luminescence, 1 M DEA;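 active means over 50% inhibition of tissue-nonspecific alkaline phosphatase at 20 µM in the single-dose screen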;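 further: plate controls were DMSO wells for no effect and EDTA-quenched wells as full inhibition for full effect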
Target sequence (P05186 whole entry, looked up): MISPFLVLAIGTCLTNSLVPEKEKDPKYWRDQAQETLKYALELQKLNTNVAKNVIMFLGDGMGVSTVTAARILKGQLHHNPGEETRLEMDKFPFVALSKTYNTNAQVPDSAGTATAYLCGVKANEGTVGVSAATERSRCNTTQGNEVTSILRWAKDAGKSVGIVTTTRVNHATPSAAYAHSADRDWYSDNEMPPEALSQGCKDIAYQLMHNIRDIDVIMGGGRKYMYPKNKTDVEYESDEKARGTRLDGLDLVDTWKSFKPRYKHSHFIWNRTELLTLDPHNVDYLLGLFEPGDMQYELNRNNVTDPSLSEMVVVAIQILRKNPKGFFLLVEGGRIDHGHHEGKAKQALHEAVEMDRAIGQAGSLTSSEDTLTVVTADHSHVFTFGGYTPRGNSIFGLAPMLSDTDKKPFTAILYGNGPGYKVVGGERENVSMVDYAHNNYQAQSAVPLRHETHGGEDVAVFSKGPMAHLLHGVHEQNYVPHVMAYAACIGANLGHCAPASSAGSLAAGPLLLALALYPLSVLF
TNAP act hiacc: activators of human TNAP at high phosphate acceptor concentration | P05186 | purified TNAP, CDP-star luminescence, 1 M DEA, 30 min; active compounds read high; 0 = EDTA background, 1 = DMSO-only activity | activation factor at 20 µM | 200,000 tested, under 10 active;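 active means activation factor at least 2 at 20 µM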
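Test system – human TNAP · Doses – 20 µM single point · Incubation – 30 min, room temperature · Signal – luminescent substrate turnover signal · Read-out basis – activation factor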
RAM inhibit: blocks the yeast RAM network; S. cerevisiae dse1pr::URA3 reporter, 5-FOA growth OD615, 2 d; analog-sensitive cbk1-as2 kinase mutant strain; inhibition, % at 50 µM; hit rate 1.8% among 190,000; AID 868;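 active means inhibition above a set limit, 3 SD over mean compound inhibition, cut at about 8.4% in these data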;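 further: 0% = DMSO-only wells with no growth and 100% = 10 µM 1-NA-PP1 full growth; inhibition rescues growth on 5-FOA so higher OD means more RAM inhibition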
Yeast lifespan up: extends the lifespan of yeast | S. cerevisiae growth with nicotinamide, OD615; deaD strain in restrictive glucose medium | hit rate 0.68% among 130,000 | inhibition of the nicotinamide effect, % at 10 µM;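 active means inhibition above a set limit, placed 3 SD over the median of all compounds, cut at about 26% in these data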;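 further: 0% = nicotinamide-treated wells and 100% = cells grown without nicotinamide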
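assay system = DeaD-strain S. cerevisiae | measured by = absorbance at 615 nm | probe or stimulus = nicotinamide 1.5 mM | buffer or medium = CSMM-D glucose medium, restrictive | times = 48 h at 30 °C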
Yeast growth inh: reduces growth of yeast BB579 in restrictive medium; S. cerevisiae BB579 growth, OD615, 48 h; inhibition, % at 10 µM; hit rate 0.51% among 140,000; AID 804;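 active means inhibition above a set limit, 3 SD over the mean compound inhibition, cut at about 44% in these data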
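test system = yeast BB579 (DeaD) | buffer or medium = restrictive CSMM-D medium | doses = single compound dose of 10 µM, 0.25% DMSO final | times = 4 h preincubation and 48 h exposure at 30 °C | technique = culture absorbance at 615 nm | benchmarks = amphotericin B 10 µg/mL, positive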
TNAP inh noacc: inhibitors of human TNAP without phosphate acceptor | inhibition, % at 20 µM | purified TNAP, CDP-star luminescence, 30 min | hit rate 0.26% among 200,000;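 active means tissue-nonspecific alkaline phosphatase inhibition above about 50% at 20 µM in the single-dose screen, limit read from the data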;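 further: 0% = DMSO negative control and 100% = EDTA positive control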
An asterisk follows results filed as active; . = not tested or not shown.

SMILES	TNAP inh hi DEA	TNAP act hiacc	RAM inhibit	Yeast lifespan up	Yeast growth inh	TNAP inh noacc
CC(C)N=c1scc(-c2ccco2)n1/N=C/c1ccc(O)c(O)c1	21.3	0.8	-1.2	-30.5	92.0*	74.0*
CCN(CC)c1ccc(/C=C(\C#N)c2ccccn2)cc1	15.9	0.8	0.0	-1.4	-23.3	10.7
Cc1cccc(N(CC(O)CON=C2c3ccccc3-c3ccccc32)S(C)(=O)=O)c1 (stereo unspecified)	-8.3	1.1	9.8*	-1.2	-0.8	-15.7
COc1ccc(-c2n[nH]c3c2C(c2ccc(OC)c(OC)c2)N(c2ccccc2)C3=O)cc1 (stereo unspecified)	-3.4	1	9.1*	3.3	-52.5	1.9
COc1cccc(C2c3c(-c4ccccc4)n[nH]c3C(=O)N2c2ccc(C(=O)O)cc2)c1 (stereo unspecified)	-3.4	1	4.7	-36.1	-37.8	9.5
Cc1cc(-c2nn(-c3ccccc3)cc2/C=C2\SC(N)=NC2=O)ccc1OC(C)C	4.0	1	3.1	-0.4	-47.8	-32.8
Cc1sc2ncnc(N/N=C/c3ccccc3O)c2c1C	3.0	1	-1.0	1.9	68.3*	-98.7
CCOC(=O)c1c(NC(=O)CSc2nc3ccccc3o2)sc(C)c1C	0.8	1	6.9	-3.4	-55.4	-2.6
Cc1ccc(S(=O)(=O)N2CCCCC2)cc1NC(=O)C1CCCO1 (stereo unspecified)	-4.3	1	-0.1	.	.	-11.7
O=C(Cc1ccc(Cl)cc1)NC(=S)Nc1ccccc1N1CCOCC1	1.5	1	3.5	-0.8	-24.6	-4.1
CCOC(=O)c1cnc(/N=C/N(C)C)s1	-6.3	1.1	1.4	.	.	-1.7
Cc1ccc(S(=O)(=O)NC(=O)c2ccc(Br)o2)cc1	-1.6	1	3.0	2.6	-26.0	-13.6
Clc1cccc(NCc2nnc(SCc3ccc(Cl)cc3Cl)o2)c1	2.7	1	8.4*	.	-17.8	-3.7
COc1ccc(NC(=O)Cc2ccccc2)cn1	-6.6	1.1	0.2	.	.	-18.5
CCOc1ccc(S(=O)(=O)N(C)c2ccc(OCC(=O)NCc3ccco3)cc2)cc1	-9.3	1.1	9.8*	-9.8	-6.1	-15.4
Cc1cc(C)nc(NN2C(=O)/C(=C/c3ccc(O)cc3)SC2=S)n1	43.3	0.6	3.5	2.9	-21.0	93.8*
Cc1ccc(-c2csc3ncnc(N4CCc5ccccc5C4)c23)cc1	-2.2	1	4.3	-1.5	-54.8	-8.2
O=C(O)CCC(=O)Nc1ccc(C(=O)N2CCCCC2)cc1	-5.3	1.1	0.9	-7.7	-10.0	-11.3
Cc1ccc(N2C(=O)CS/C2=C(\C(Cl)=C(Cl)Cl)[N+](=O)[O-])cc1	14.4	0.9	1.4	-9.4	-9.2	11.5
COc1ccc(S(=O)(=O)n2nc(-c3cc(OC)c(OC)c(OC)c3)cc2N)cc1OC	4.1	1	2.8	-5.0	-7.5	-5.5
CC(C)(C)OC(=O)C(Cc1ccc(OC(C)(C)C)cc1)NC(=O)CNC(=O)OCc1ccccc1 (stereo unspecified)	-6.2	1.1	5.5	0.8	-41.8	-8.5
Cc1cccc2sc(NC(=O)C3=NN(c4ccccc4)C(=O)CC3)nc12	0.3	1	10.6*	5.9	-20.5	-3.9
CC(=O)Nc1ccc(Sc2ncnc3scc(-c4ccccc4)c23)cc1	3.0	1	4.7	1.1	-9.2	2.1
O=C1c2ccc(Oc3cccc([N+](=O)[O-])c3)cc2C(=O)N1c1ccccn1	-4.1	1	1.0	.	.	-14.0
CCCNC(=O)CS(=O)Cc1nc(-c2ccccc2C)oc1C (stereo unspecified)	-0.9	1	0.7	-7.0	1.2	-11.6
SMILES	TNAP inh hi DEA	TNAP act hiacc	RAM inhibit	Yeast lifespan up	Yeast growth inh	TNAP inh noacc
COc1ccc(NC(=O)CCC(=O)N(Cc2ccc(OC)c(OC)c2)c2nccs2)cc1	-5.0	1.1	10.4*	0.6	-7.4	8.7
COCCCN1CN(Cc2ccccc2)CNC1=S	0.0	1	0.5	0.1	8.2	-8.1
CCn1c(COc2cccc(C)c2)nnc1SCC(=O)Nc1cccc(C(=O)OC)c1	-2.0	1	4.8	-10.8	-33.2	-5.0
COc1ccc2nc(SCCN(C)C)[nH]c2c1	-5.8	1.1	0.7	.	.	-9.5
O=S1(=O)CC(O)C(NCCO)C1 (stereo unspecified)	-2.1	1	0.8	.	.	-1.2
Oc1ccc(N=Nc2n[nH]c(-c3ccccc3)n2)cc1	31.4	0.7	1.5	-0.7	-2.9	74.4*
O=C(COC(=O)c1ccc(Cl)c(S(=O)(=O)N2CCc3ccccc3C2)c1)Nc1ncc(Cl)cc1Cl	3.8	1	10.4*	3.8	-42.4	-7.2
COc1ccc([N+](=O)[O-])cc1NC(=O)C(C)OC(=O)c1cccnc1 (stereo unspecified)	0.8	1	3.7	.	.	-0.2
Cc1ccc([N+](=O)[O-])cc1N(CC(=O)Nc1ccc(S(=O)(=O)Nc2cccc(C(F)(F)F)c2)cc1)S(C)(=O)=O	1.4	1	7.8	4.3	-19.8	-4.6
CC(C)CNC(=O)COC(=O)c1n[nH]c2ccccc12	0.3	1	0.9	.	.	48.9
CCSc1nc2cc(OC)c(OC)cc2c(=O)n1CCc1ccccc1	-9.2	1.1	8.6*	-1.1	-47.0	-5.1
O=C(O)c1cc(-c2ccc3c(c2)OCCO3)n[nH]1	-6.6	1.1	1.2	.	.	57.6*
CCOC(=O)c1ccc(CN(Cc2ccc(C)cc2)S(=O)(=O)c2cccc([N+](=O)[O-])c2)cc1	0.3	1	10.5*	16.8	-69.2	-10.3
COc1ccc(OC)c(NC(=O)CCC(=O)N(Cc2ccc(OC)c(OC)c2)c2nccs2)c1	-0.1	1	-0.6	.	.	-2.7
O=c1cc(-c2ccncc2)oc2ccccc12	-5.5	1.1	1.3	-10.8	46.0*	-14.3
CCOC(=O)c1c(NC(=S)Nc2ccc(Cl)cc2)sc2c1CCN(C)C2	4.4	1	1.9	-13.5	98.3*	13.8
Oc1ccccc1-c1csc(-c2ccccc2)n1	-0.6	1	1.9	.	.	-3.0
CCOc1cc(/C=C2/C(=O)ON=C2C)ccc1OCc1ccc(F)cc1	1.3	1	9.9*	1.2	-30.3	-2.6
